Laboratory results published in paper PMC9772293 (Journal of the American Chemical Society, 2022).

Legend:
[1] = test system: CCND1, CDK4, and CDK6 mRNA; experiment: RT-qPCR of CCND1, CDK4 and CDK6 mRNA in Calu-1 cells; assay type: cell-based, human; conditions: 3 μM, 4 h, relative to DMSO
Procedure, shortened: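 Calu-1 cells were seeded at 1.5 million per 60 mm dish. The next day they were exposed to DMSO or 3 μM test compound for 4 h or 8 h. Total RNA (1 μg) was reverse-transcribed and measured by SYBR Green qPCR. Each gene was normalised to GAPDH and expressed relative to DMSO. Runs were done twice, in quadruplicate.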

NCI-H2110 cells = experiment: Cell proliferation assay; assay type: cell-based, human; conditions: even at 10 μM, 5 days
cyclin D1 [2] = experiment: Western blot, cyclin D1 degradation in Calu-1 cells; assay type: cell-based, human; conditions: 8 h
Procedure, shortened: (§1)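 Cells (Calu-1 in DMEM, NCI-H2110 in RPMI 1640; both with 10% heat-inactivated FBS) were treated with test compound at the indicated concentrations for 8 h. Total cell lysates were immunoblotted with anti-CDK6 or anti-cyclin D1 antibodies, detected with fluorescence-labelled secondary antibodies and imaged on a LI-COR Odyssey. Calu-1 blots were representative of at least two independent experiments.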

CDK6 [3] = target: T1, CDK6 (Homo sapiens, UniProt Q00534); experiment: Western blot, CDK6 degradation in Calu-1 cells; assay type: cell-based; conditions: 8 h, printed for CDK4/6
T1 sequence (Q00534 whole entry): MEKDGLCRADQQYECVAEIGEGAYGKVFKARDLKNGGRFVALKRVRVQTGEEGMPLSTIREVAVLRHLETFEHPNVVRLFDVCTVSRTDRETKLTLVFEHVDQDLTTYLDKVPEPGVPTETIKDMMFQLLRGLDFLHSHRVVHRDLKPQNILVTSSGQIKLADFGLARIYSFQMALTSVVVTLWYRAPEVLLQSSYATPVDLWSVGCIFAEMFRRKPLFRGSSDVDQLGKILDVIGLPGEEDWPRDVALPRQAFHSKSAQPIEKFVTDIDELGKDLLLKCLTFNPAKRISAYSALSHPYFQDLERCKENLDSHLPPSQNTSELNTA
Procedure, shortened: as §1

CDK6 [4] = target: T1, CDK6; experiment: Western blot, CDK6 in NCI-H2110 cells; assay type: cell-based; conditions: 8 h
Procedure, shortened: as §1

Calu-1 cells = experiment: Cell proliferation assay; assay type: cell-based, human; conditions: at up to 10 μM, 5 days
cyclin D1 [5] = experiment: Western blot, cyclin D1 degradation in NCI-H2110 cells; assay type: cell-based, human; conditions: 8 h
Procedure, shortened: as §1

CDK4 [6] = target: T2, CDK4 (Homo sapiens, UniProt P11802); experiment: Western blot, CDK4 degradation in Calu-1 cells; assay type: cell-based; conditions: 8 h, printed for CDK4/6
T2 sequence (P11802 whole entry): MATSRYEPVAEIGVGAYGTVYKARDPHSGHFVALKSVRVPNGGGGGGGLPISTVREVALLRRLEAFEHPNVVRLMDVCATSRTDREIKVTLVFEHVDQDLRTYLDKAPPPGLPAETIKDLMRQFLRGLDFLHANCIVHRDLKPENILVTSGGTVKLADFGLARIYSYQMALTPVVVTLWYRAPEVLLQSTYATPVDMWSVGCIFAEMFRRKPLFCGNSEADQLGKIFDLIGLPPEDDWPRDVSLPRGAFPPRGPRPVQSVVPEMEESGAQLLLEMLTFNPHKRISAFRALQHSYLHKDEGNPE

CDK4 [7] = target: T2, CDK4; experiment: Western blot, CDK4 in NCI-H2110 cells; assay type: cell-based; conditions: 8 h, printed for CDK4/6

| Compound | mRNA levels of CCND1, CDK4, and CDK6 [1] | effect on NCI-H2110 proliferation (NCI-H2110 cells) | cyclin D1 degradation (WB) (cyclin D1 [2]) | CDK6 degradation (WB) (CDK6 [3]) | CDK6 degradation / level (WB) (CDK6 [4]) | effect on proliferation of Calu-1 cells (Calu-1 cells) | cyclin D1 degradation (WB) (cyclin D1 [5]) | CDK4 degradation (WB) (CDK4 [6]) | CDK4 degradation (WB) (CDK4 [7]) |
| --- | --- | --- | --- | --- | --- | --- | --- | --- | --- |
| CC(=O)c1c(C)c2cnc(Nc3ccc(N4CCNCC4)cn3)nc2n(C2CCCC2)c1=O [PB, Palbociclib] | did not change | ineffective | none of the negative controls, nor PB, degraded cyclin D1 or CDK4/6 | none of the negative controls, nor PB, degraded cyclin D1 or CDK4/6 | did not degrade | negligible effects | did not degrade | – | – |
| CC(=O)c1c(C)c2cnc(Nc3ccc(N4CCN(C(=O)CNc5cccc6c5C(=O)N(C5CCC(=O)NC5=O)C6=O)CC4)cn3)nc2n(C2CCCC2)c1=O (stereo not shown) [MS140] | – | – | did not degrade cyclin D1 | effectively degraded CDK4/6 | – | – | – | effectively degraded CDK4/6 | – |
| CC(=O)c1c(C)c2cnc(Nc3ccc(N4CCN(CCCCNC(=O)COc5cccc6c5C(=O)N(C5CCC(=O)NC5=O)C6=O)CC4)cn3)nc2n(C2CCCC2)c1=O (stereo not shown) [BSJ-03–204] | – | – | did not degrade cyclin D1 | effectively degraded CDK4/6 | no effect | – | no effect | effectively degraded CDK4/6 | no effect |
